Measurements published in ChEMBL document CHEMBL4020705, “Investigation of aryl isonitrile compounds with potent, broad-spectrum antifungal activity” (Bioorg Med Chem, 2017).
In brackets after ≈: the same amount, converted by molar mass.

What was measured:
Candida albicans [1] = assay: Fungicidal activity against Candida albicans NR-29448 after 18 hrs; format: functional; settings: NR-29448, 18 h, read-out: MFC99.9
Outline: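 Starting from the MIC plate, 5 μL aliquots are taken from wells with no growth and spotted onto YPD agar. After 18 h at 37 °C, MFC is recorded as the concentration giving a >99.9% decrease in CFU.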

Candida albicans [2] = assay: Antifungal activity against Candida albicans NR-29448 after 44 hrs by broth dilution assay; format: functional; settings: NR-29448, 44 h
Outline: (§1)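 Yeast broth microdilution per CLSI M27-A3, in RPMI-1640. Incubation is at 37 °C for at least 44 h. MIC is the lowest concentration with no visible growth, read by eye.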

Candida albicans [3] = assay: Antifungal activity against Candida albicans ATCC 27365 after 44 hrs by broth dilution assay; format: functional; settings: ATCC 27365, 44 h; outline: as §1
Aspergillus fumigatus [4] = assay: Antifungal activity against Aspergillus fumigatus NR-35302 after 44 hrs by broth dilution assay; settings: NR-35302, 44 h
Aspergillus niger [5] = assay: Antifungal activity against Aspergillus niger ATCC 6275 after 44 hrs by broth dilution assay; settings: ATCC 6275, 44 h
Candida tropicalis [6] = assay: Antifungal activity against Candida tropicalis ATCC 1369 after 44 hrs by broth dilution assay; format: functional; settings: ATCC 1369, 44 h; outline: as §1
Nakaseomyces glabratus [7] = assay: Antifungal activity against Candida glabrata ATCC MYA-2950 after 44 hrs by broth dilution assay; format: functional; settings: ATCC MYA-2950, 44 h; outline: as §1
Candida parapsilosis = assay: Antifungal activity against Candida parapsilosis ATCC 22019 after 44 hrs by broth dilution assay; format: functional; settings: Lodderomyces parapsilosis, ATCC 22019, 44 h; outline: as §1
Candida tropicalis [8] = assay: Antifungal activity against Candida tropicalis ATCC 13803 after 44 hrs by broth dilution assay; format: functional; settings: ATCC 13803, 44 h; outline: as §1
Pichia kudriavzevii [9] = assay: Antifungal activity against Candida krusei ATCC 14243 after 44 hrs by broth dilution assay; format: functional; settings: ATCC 14243, 44 h; outline: as §1
Aspergillus brasiliensis = assay: Antifungal activity against Aspergillus brasiliensis ATCC 16404 after 44 hrs by broth dilution assay; settings: ATCC 16404, 44 h
[10] = test system: Cryptococcus gattii species complex; assay: Antifungal activity against Cryptococcus gattii NR-43208 after 68 hrs by broth dilution assay; format: functional, Cryptococcus bacillisporus; settings: NR-43208, 68 h
Outline: (§2)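 Cryptococcus MIC follows CLSI M27-A3 broth dilution in RPMI-1640. Incubation is at 37 °C for 68 h, and the MIC is read by visual inspection.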

Pichia kudriavzevii [11] = assay: Antifungal activity against Candida krusei ATCC 34135 after 44 hrs by broth dilution assay; format: functional; settings: ATCC 34135, 44 h; outline: as §1
Aspergillus niger [12] = assay: Antifungal activity against Aspergillus niger ATCC 16888 after 44 hrs by broth dilution assay; settings: ATCC 16888, 44 h
Candida albicans [13] = assay: Antifungal activity against Candida albicans NR-29446 after 44 hrs by broth dilution assay; format: functional; settings: NR-29446, 44 h; outline: as §1
Nakaseomyces glabratus [14] = assay: Antifungal activity against Candida glabrata ATCC 66032 after 44 hrs by broth dilution assay; format: functional; settings: ATCC 66032, 44 h; outline: as §1
Candida albicans [15] = assay: Antifungal activity against Candida albicans ATCC 29351 after 44 hrs by broth dilution assay; format: functional; settings: ATCC 29351, 44 h; outline: as §1
[16] = test system: Cryptococcus gattii species complex; assay: Antifungal activity against Cryptococcus gattii NR-43209 after 68 hrs by broth dilution assay; format: functional, Cryptococcus bacillisporus; settings: NR-43209, 68 h; outline: as §2
Candida albicans [17] = assay: Antifungal activity against Candida albicans NR-29368 after 44 hrs by broth dilution assay; format: functional; settings: NR-29368, 44 h; outline: as §1
Candida albicans [18] = assay: Antifungal activity against Candida albicans ATCC MYA 573 after 44 hrs by broth dilution assay; format: functional; settings: ATCC MYA 573, 44 h; outline: as §1
Aspergillus fumigatus [19] = assay: Antifungal activity against Aspergillus fumigatus NR-35301 after 44 hrs by broth dilution assay; settings: NR-35301, 44 h
Candida albicans [20] = assay: Antifungal activity against Candida albicans ATCC 64124 after 44 hrs by broth dilution assay; format: functional; settings: ATCC 64124, 44 h; outline: as §1
Cryptococcus neoformans = assay: Antifungal activity against Cryptococcus neoformans NR-41292 after 68 hrs by broth dilution assay; format: functional; settings: NR-41292, 68 h; outline: as §2
HRT-18 cell line [21] = assay: Cytotoxicity against human HRT18 cells assessed as cell viability at 128 uM after 2 hrs by MTS assay; format: cell-based; settings: hrt-18, 2 h
Outline: (§3)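 HRT-18 cells are grown in RPMI-1640 with 10% fetal horse serum at 37 °C, 5% CO2. Compounds are added in triplicate for 2 h, with DMSO-matched vehicle controls. MTS is then added for 4 h and absorbance read at 490 nm. Viability is given as % of DMSO control, mean ± SD. Two-way ANOVA with Dunnett's test.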

HRT-18 cell line [22] = assay: Cytotoxicity against human HRT18 cells assessed as cell viability at 256 uM after 2 hrs by MTS assay; format: cell-based; settings: hrt-18, 2 h; outline: as §3

Compound: CC/C(=C\c1ccccc1)c1ccccc1
- MFC (Candida albicans [1]): > 64 µM
- MIC (Candida albicans [2]): > 64 µM

Compound: N#Cc1ccccc1/C=C/c1ccccc1
- MFC (Candida albicans [1]): > 64 µM
- MIC (Candida albicans [2]): > 64 µM

Compound: Nc1ccccc1/C=C/c1ccccc1
- MIC (Candida albicans [2]): 64 µM (≈ 12.5 µg/mL)

Compound: N#Cc1ccc(/C=C/c2ccccc2)cc1
- MFC (Candida albicans [1]): > 64 µM
- MIC (Candida albicans [3]): 1 µM (≈ 0.205 µg/mL)
- MIC (Aspergillus fumigatus [4]): 32 µM (≈ 6.57 µg/mL)
- MIC (Aspergillus niger [5]): > 64 µM
- MIC (Candida tropicalis [6]): 16 µM (≈ 3.28 µg/mL)
- MIC (Nakaseomyces glabratus [7]): 8 µM (≈ 1.64 µg/mL)
- MIC (Candida parapsilosis): 2 µM (≈ 0.411 µg/mL)
- MIC (Candida tropicalis [8]): 4 µM (≈ 0.821 µg/mL)
- MIC (Pichia kudriavzevii [9]): 32 µM (≈ 6.57 µg/mL)
- MIC (Aspergillus brasiliensis): > 64 µM
- MIC [10]: ≤ 0.5 µM
- MIC (Pichia kudriavzevii [11]): 16 µM (≈ 3.28 µg/mL)
- MIC (Aspergillus niger [12]): > 64 µM
- MIC (Candida albicans [13]): 1 µM (≈ 0.205 µg/mL)
- MIC (Nakaseomyces glabratus [14]): 8 µM (≈ 1.64 µg/mL)
- MIC (Candida albicans [15]): 1 µM (≈ 0.205 µg/mL)
- MIC [16]: ≤ 0.5 µM
- MIC (Candida albicans [17]): 2 µM (≈ 0.411 µg/mL)
- MIC (Candida albicans [18]): 1 µM (≈ 0.205 µg/mL)
- MIC (Aspergillus fumigatus [19]): 64 µM (≈ 13.1 µg/mL)
- MIC (Candida albicans [20]): 2 µM (≈ 0.411 µg/mL)
- MIC (Cryptococcus neoformans): ≤ 0.5 µM
- MIC (Candida albicans [2]): 2 µM (≈ 0.411 µg/mL)
- Activity (HRT-18 cell line [21]): Non-Toxic
- Activity (HRT-18 cell line [22]): Non-Toxic

Compound: CC/C(=C\c1ccccc1C#N)c1ccc(OC)cc1
- MFC (Candida albicans [1]): > 64 µM
- MIC (Candida albicans [2]): > 64 µM

Compound: COc1cccc(/C=C/c2ccccc2C#N)c1
- MIC (Candida albicans [2]): 16 µM (≈ 3.76 µg/mL)

Compound: N#Cc1ccccc1/C=C/c1ccc([N+](=O)[O-])cc1
- MFC (Candida albicans [1]): 64 µM (≈ 16 µg/mL)
- MIC (Candida albicans [2]): 8 µM (≈ 2 µg/mL)

Compound: CCCCc1ccc(/C=C/c2ccccc2C#N)cc1
- MFC (Candida albicans [1]): 64 µM (≈ 16.7 µg/mL)
- MIC (Candida albicans [2]): 8 µM (≈ 2.09 µg/mL)

Compound: N#Cc1cccc(/C=C/c2ccccc2)c1
- MFC (Candida albicans [1]): 32 µM (≈ 6.57 µg/mL)
- MIC (Candida albicans [2]): 4 µM (≈ 0.821 µg/mL)

Compound: N#Cc1ccccc1C=C1CCCCC1
- MFC (Candida albicans [1]): > 64 µM
- MIC (Candida albicans [2]): 4 µM (≈ 0.789 µg/mL)

Compound: COc1ccc(/C=C/c2ccccc2C#N)cc1
- MFC (Candida albicans [1]): > 64 µM
- MIC (Candida albicans [2]): 1 µM (≈ 0.235 µg/mL)

Compound: C/C(=C\c1ccccc1C#N)c1ccccc1
- MFC (Candida albicans [1]): > 64 µM
- MIC (Candida albicans [2]): 8 µM (≈ 1.75 µg/mL)

Compound: N#Cc1ccccc1/C=C/c1ccc(F)cc1
- MIC (Candida albicans [2]): 64 µM (≈ 14.3 µg/mL)

Compound: N#Cc1ccccc1-c1ccccc1
- MFC (Candida albicans [1]): > 64 µM
- MIC (Candida albicans [2]): 0.5 µM (≈ 0.0896 µg/mL)

Compound: OC(Cn1cncn1)(Cn1cncn1)c1ccc(F)cc1F [FLUCONAZOLE]
- MFC (Candida albicans [1]): > 64 µM
- MIC (Candida albicans [3]): 1 µM (≈ 0.306 µg/mL)
- MIC (Aspergillus fumigatus [4]): > 64 µM
- MIC (Aspergillus niger [5]): > 64 µM
- MIC (Candida tropicalis [6]): > 64 µM
- MIC (Nakaseomyces glabratus [7]): > 64 µM
- MIC (Candida tropicalis [8]): > 64 µM
- MIC (Pichia kudriavzevii [9]): 64 µM (≈ 19.6 µg/mL)
- MIC (Aspergillus brasiliensis): > 64 µM
- MIC [10]: 8 µM (≈ 2.45 µg/mL)
- MIC (Pichia kudriavzevii [11]): 64 µM (≈ 19.6 µg/mL)
- MIC (Aspergillus niger [12]): > 64 µM
- MIC (Candida albicans [13]): > 64 µM
- MIC (Nakaseomyces glabratus [14]): > 64 µM
- MIC (Candida albicans [15]): ≤ 0.5 µM
- MIC [16]: 8 µM (≈ 2.45 µg/mL)
- MIC (Candida albicans [17]): > 64 µM
- MIC (Candida albicans [18]): > 64 µM
- MIC (Aspergillus fumigatus [19]): > 64 µM
- MIC (Candida albicans [20]): > 64 µM
- MIC (Cryptococcus neoformans): 8 µM (≈ 2.45 µg/mL)
- MIC (Candida albicans [2]): 0.5 µM (≈ 0.153 µg/mL)
